The values that follow come from ChEMBL document CHEMBL2401693, “Chromatographic separation of piracetam and its metabolite in a mixture of microsomal preparations, followed by an MS/MS analysis” (Eur J Med Chem, 2013).

The subject of data set [1] is Plasma. Put plainly: Stability in rat plasma assessed as Metabolite M1at 20 ng/ml after 24 hrs by autosampler analysis. In kind it is ADME, cell-free. The method, boiled down: (§1)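 M1 spiked into drug-free rat plasma at QC low and high levels, six replicates per level; extracted with ethyl acetate, UPLC-MS/MS. Conditions: bench top room temperature, frozen storage, three freeze–thaw cycles (frozen ≥12 h each), processed samples in autosampler. Stable if accuracy and precision within 15%; reported as % nominal and RSD.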

In data set [2] the test system is Rattus norvegicus. In words: Clearance in Wistar rat assessed as Metabolite M1 at 50 mg/kg, po. The class given is ADME, organism-based. More on the design: dose 50 mg/kg, route oral. As to conditions: in vivo.
The subject of data set [3] is Liver microsomes. In words: Metabolic stability in human liver microsomes assessed as compound remaining after 30 mins by UPLC-MS/MS analysis. As to conditions: 0.5 h. In kind it is ADME, Microsome.
For data set [4], the system named is Rattus norvegicus. Put plainly: […] in Wistar rat assessed as Metabolite M1 at 50 mg/kg, po. More on the design: dose 50 mg/kg, route oral. As to conditions: in vivo. In kind it is ADME, organism-based.
Data set [5] has as its system Plasma. Put plainly: Stability in rat plasma assessed as metabolite M1 at 180 ng/ml after 24 hrs by autosampler analysis. The class given is ADME, cell-free. The method, boiled down: as §1
Data set [6] deals with Liver microsomes. Put plainly: Metabolic stability in human liver microsomes assessed as retention time by UPLC-MS/MS analysis. The class given is ADME, Microsome. The essentials: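 UPLC on BEH column (1.7 µm) at 30 °C, isocratic acetonitrile/10 mM ammonium acetate pH 5.0 (15:85), 0.3 ml/min, 5 µL injection, PDA 209 nm with Q-TOF ESI positive mode.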
For data set [7], the system named is Liver microsomes. Put plainly: Metabolic stability in human liver microsomes assessed as compound remaining after 40 mins by UPLC-MS/MS analysis. In kind it is ADME, Microsome.
The subject of data set [8] is Rattus norvegicus. In words: AUC (0 to t) in Wistar rat assessed as Metabolite M1 at 50 mg/kg, po. The note with it: in vivo. In kind it is ADME, organism-based, Plasma. More on the design: dose 50 mg/kg, route oral.
Data set [9] has as its system Plasma. Put plainly: Stability in rat plasma assessed as metabolite M1 at 180 ng/ml after 10 days at -80 degC. In kind it is ADME, cell-free. As to conditions: 240 h. The essentials:
as §1

The subject of data set [10] is Rattus norvegicus. Put plainly: Cmax in Wistar rat assessed as Metabolite M1 at 50 mg/kg, po. In kind it is ADME, organism-based. More on the design: dose 50 mg/kg, route oral. As to conditions: in vivo.
In data set [11] the test system is Liver microsomes. Put plainly: Metabolic stability in human liver microsomes assessed as compound remaining after 20 mins by UPLC-MS/MS analysis. In kind it is ADME, Microsome.
In data set [12] the test system is Plasma. Put plainly: Stability in rat plasma assessed as metabolite M1 at 180 ng/ml during three freeze-thaw cycles. The class given is ADME, cell-free. The method, boiled down: as §1
The test system of data set [13] is Plasma. In words: Stability in rat plasma assessed as Metabolite M1at 20 ng/ml after 2 hrs at room temperature. In kind it is ADME, cell-free. The method, boiled down:
as §1

Data set [14] has as its system Plasma. In words: Stability in rat plasma assessed as Metabolite M1at 20 ng/ml after 10 days at -80 degC. In kind it is ADME, cell-free. The note with it: 240 h. The method, boiled down: as §1
In data set [15] the test system is Rattus norvegicus. In words: AUC (0 to infinity) in Wistar rat assessed as Metabolite M1 at 50 mg/kg, po. In kind it is ADME, organism-based, Plasma. More on the design: dose 50 mg/kg, route oral, time infinity. The note with it: in vivo.
The subject of data set [16] is Plasma. Put plainly: Stability in rat plasma assessed as Metabolite M1at 20 ng/ml after 30 days at -20 degC. In kind it is ADME, cell-free. As to conditions: 720 h. The essentials:
as §1

The test system of data set [17] is Rattus norvegicus. Put plainly: Apparent elimination half life in Wistar rat assessed as Metabolite M1 at 50 mg/kg, po. More on the design: dose 50 mg/kg, route oral. The note with it: in vivo. In kind it is ADME, organism-based.
The test system of data set [18] is Plasma. In words: Stability in rat plasma assessed as metabolite M1 at 180 ng/ml after 30 days at -20 degC. The class given is ADME, cell-free. The note with it: 720 h. The method, boiled down:
as §1

The subject of data set [19] is Plasma. Put plainly: Stability in rat plasma assessed as metabolite M1 at 180 ng/ml after 2 hrs at room temperature. The class given is ADME, cell-free. The method, boiled down:
as §1

Data set [20] relates to Rattus norvegicus. In words: Tmax in Wistar rat assessed as Metabolite M1 at 50 mg/kg, po. In kind it is ADME, organism-based. More on the design: dose 50 mg/kg, route oral. The note with it: in vivo.
In data set [21] the test system is Liver microsomes. In words: Metabolic stability in human liver microsomes assessed as compound remaining after 50 mins by UPLC-MS/MS analysis. The class given is ADME, Microsome.
For data set [22], the system named is Liver microsomes. In words: Metabolic stability in human liver microsomes assessed as compound remaining after 10 mins by UPLC-MS/MS analysis. In kind it is ADME, Microsome.
Data set [23] has as its system Plasma. In words: Stability in rat plasma assessed as Metabolite M1at 20 ng/ml during three freeze-thaw cycles. The class given is ADME, cell-free. The method, boiled down:
as §1

Data set [24] deals with Liver microsomes. In words: Drug metabolism in human liver microsomes assessed as Metabolite M1 formation after 10 mins by UPLC-MS/MS analysis. In kind it is ADME, Microsome. The essentials:
(§2)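 Pooled human liver microsomes (30 donors), 0.5 mg protein/ml, in 50 mM Tris-HCl pH 7.4 with 5 mM MgCl2 and 50 mM piracetam (final 500 µL), triplicate tubes, 37 °C with shaking. After 10-min preincubation, reaction started with 2 mM NADPH. Stopped with cold ethyl acetate at the stated time, then centrifuged, reconstituted in mobile phase and analysed by UPLC-MS/MS.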

Data set [25] has as its system Liver microsomes. In words: Drug metabolism in human liver microsomes assessed as Metabolite M1 formation after 30 mins by UPLC-MS/MS analysis. In kind it is ADME, Microsome. The note with it: 0.5 h. The method, boiled down: as §2
Data set [26] has as its system Liver microsomes. Put plainly: Drug metabolism in human liver microsomes assessed as Metabolite M1 formation after 20 mins by UPLC-MS/MS analysis. In kind it is ADME, Microsome. The essentials: as §2
Data set [27] concerns Liver microsomes. In words: Drug metabolism in human liver microsomes assessed as Metabolite M1 formation after 50 mins by UPLC-MS/MS analysis. The class given is ADME, Microsome. The essentials:
as §2

Data set [28] has as its system Liver microsomes. Put plainly: Drug metabolism in human liver microsomes assessed as Metabolite M1 formation after 40 mins by UPLC-MS/MS analysis. In kind it is ADME, Microsome. The essentials:
as §2

In the case of `NC(=O)CN1CCCC1=O` [PIRACETAM], the Drug metabolism in data set [1] is 19.043 ng/mL; in data set [5], 178.753 ng/mL; in data set [9], 179.13 ng/mL; in [12], 178.42 ng/mL; in data set [13], 19.347 ng/mL; in data set [14], 18.853 ng/mL. The Drug metabolism in [16] came out at 18.787 ng/mL; in [18], 179.123 ng/mL; in data set [19], 178.883 ng/mL; in data set [23], 18.88 ng/mL. For the same molecule, in data set [2], the CL amounted to 887.3 mL/min/kg. The Stability in [3] was determined as 43.78 µM; in data set [7], 40.56 µM; in [11], 45.66 µM; in [21] it was 36.22 µM; in [22], 47.56 µM. Moreover, the MRT in data set [4] came out at 5.542 h. Also, the Retention_time in data set [6] came out at 2.726 min. In [8], the AUCt turned out to be 928.445 µg·h/mL. In addition, the Cmax in data set [10] was 155.39 ng/mL. In addition, the AUC in [15] was 939.178 µg·h/mL. For the same molecule, the “betat1/2(app)” value in data set [17] amounted to 3.652 h. Besides, the Tmax in data set [20] turned out to be 1 h.

As for `O=C(O)CN1CCCC1=O`, the Retention_time in data set [6] came to 2.042 min. Moreover, the Drug metabolism in [24] is 2.42 µM; in [25], 6.45 µM; in data set [26], 4.79 µM; in data set [27], 13.89 µM; in [28], 9.23 µM.
